The target of data set [1] is DNA topoisomerase 2-alpha (Homo sapiens) (UniProt P11388). The experiment in a line: Inhibition of human Topo2alpha-mediated kDNA decatenation at 100 uM after 30 mins by SDS-based agarose gel electrophoresis.
The nature of data set [2]: Cytotoxicity against African green monkey Vero cells assessed as reduction in colony formation after 48 hrs by crystal violet-staining based assay. It counts as toxicity, cell-based. To be noted: chlorocebus sabaeus; for CC50 at 48 h: Vero cells, read-out: LC50; for Activity: vero, 48 h.
The nature of data set [3]: Cytotoxicity against African green monkey Vero cells assessed as cells growth inhibition after 48 hrs by MTT assay. To be noted: for IC50 at 48 h: African green monkey (Chlorocebus sabaeus), Vero cells; for Activity: chlorocebus sabaeus, vero, 48 h. It counts as toxicity, cell-based, Chlorocebus sabaeus. In a few lines:
(§1)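 MTT colorimetric assay. HEK-293T (kidney line) and VERO cells were tested, and the IC50 was taken as the concentration giving 50% growth inhibition.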

Data set [4] has as its system MCF7. The experiment in a line: Cytotoxicity against human MCF7 cells assessed as reduction in colony formation after 48 hrs by crystal violet-staining based assay. It counts as functional, cell-based.
Data set [5] is described as follows: (§2) Cytotoxicity against HEK293T cells assessed as reduction in colony formation after 48 hrs by crystal violet-staining based assay. It is filed as functional. To be noted: Homo sapiens, HEK-293T, read-out: LC50 (the source's name).
Data set [6] can be described thus: (§3) Cytotoxicity against HEK293T cells assessed as cells growth inhibition after 48 hrs by MTT assay. It is filed as functional, cell-based. To be noted: Homo sapiens, HEK-293T. In a few lines:
as §1
(In general: Formazan colour is commonly taken as a measure of viable cells.)

Data set [7] deals with MCF7. Put plainly: Cytotoxicity against human MCF7 cells assessed as cells growth inhibition after 48 hrs by MTT assay. It counts as functional, cell-based.
A short description of data set [8]: Cytotoxicity against human MDA-MB-231 cells assessed as reduction in cell viability after 48 hrs by MTT assay. It is filed as functional, cell-based. The following applies: MDA-MB-231, 48 h.
Data set [9] relates to HEK-293T. Described as §2. It is filed as functional. The following applies: Homo sapiens.
The test system of data set [10] is HEK-293T. The description is as §3. It counts as functional, cell-based. To be noted: Homo sapiens. The essentials: as §1
The nature of data set [11]: Cytotoxicity against human MDA-MB-468 cells assessed as reduction in cell viability after 48 hrs by MTT assay. To be noted: MDA-MB-468, 48 h. It is filed as functional, cell-based.
Data set [12] can be described thus: Cell cycle arrest in human MCF7 cells assessed as accumulation at G2/M phase at 70 nM after 48 hrs by propidium iodide-staining based FACS analysis (reference value: 41 +/- 2.8 %). It is filed as functional.
The target of data set [13] is DNA topoisomerase 2-alpha (Homo sapiens) (UniProt P11388). Put plainly: Poison activity at human Topo2alpha using pUC19 as substrate assessed as DNA cleavage-complex formation at 100 uM measured after 20 mins by ethidium bromide staining based SDS-agarose gel electrophoresis.
Data set [14] has as its system MCF7. The experiment in a line: Inhibition of topoisomerase in human MCF7 cell nuclear lysates assessed as reduction in relaxation of supercoiled plasmid DNA NFkB substrate at 10 to 70 nM after 30 mins by ethidium bromide-staining based agarose gel electrophoresis. The essentials:
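Ex vivo topoisomerase assay using MCF-7 nuclear lysate with NFkB plasmid as substrate. Compound ranged from 10 nM to 75 nM, with lanes for plasmid alone and untreated lysate, and an etoposide lane at 45 µM.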

Data set [15] is described as follows: Binding affinity to DNA (unknown origin) assessed as occurrence of hypochromism after 1 hr by UV-Vis spectrophotometric analysis. The essentials: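 UV absorption of DNA near 260 nm, recorded with and without increasing compound concentrations; hypochromism was taken as the binding read-out.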
Data set [16] is described as follows: Cell cycle arrest in human MCF7 cells assessed as accumulation at subG1 phase at 100 nM after 48 hrs by propidium iodide-staining based FACS analysis (reference value: 0.8 +/- 0.1 %). It is filed as functional. For orientation: In flow cytometry, cells or beads pass a laser one at a time.
Data set [17] is described as follows: Inhibition of tubulin polymerization in human MCF7 cells assessed as suppression of protein assembly after 15 mins by spectrophotometric analysis. It counts as cell-based.
Data set [18] is described as follows: Cell cycle arrest in human MCF7 cells assessed as accumulation at G0 phase at 2000 nM after 48 hrs by propidium iodide-staining based FACS analysis. It counts as functional.
The nature of data set [19]: Cell cycle arrest in human MCF7 cells assessed as accumulation at G2/M phase at 2000 nM after 48 hrs by propidium iodide-staining based FACS analysis. It is filed as functional.

The source made the active and inactive calls. No cut-off for these calls is given here.

Chain of DNA topoisomerase 2-alpha (Homo sapiens) (P11388 whole entry): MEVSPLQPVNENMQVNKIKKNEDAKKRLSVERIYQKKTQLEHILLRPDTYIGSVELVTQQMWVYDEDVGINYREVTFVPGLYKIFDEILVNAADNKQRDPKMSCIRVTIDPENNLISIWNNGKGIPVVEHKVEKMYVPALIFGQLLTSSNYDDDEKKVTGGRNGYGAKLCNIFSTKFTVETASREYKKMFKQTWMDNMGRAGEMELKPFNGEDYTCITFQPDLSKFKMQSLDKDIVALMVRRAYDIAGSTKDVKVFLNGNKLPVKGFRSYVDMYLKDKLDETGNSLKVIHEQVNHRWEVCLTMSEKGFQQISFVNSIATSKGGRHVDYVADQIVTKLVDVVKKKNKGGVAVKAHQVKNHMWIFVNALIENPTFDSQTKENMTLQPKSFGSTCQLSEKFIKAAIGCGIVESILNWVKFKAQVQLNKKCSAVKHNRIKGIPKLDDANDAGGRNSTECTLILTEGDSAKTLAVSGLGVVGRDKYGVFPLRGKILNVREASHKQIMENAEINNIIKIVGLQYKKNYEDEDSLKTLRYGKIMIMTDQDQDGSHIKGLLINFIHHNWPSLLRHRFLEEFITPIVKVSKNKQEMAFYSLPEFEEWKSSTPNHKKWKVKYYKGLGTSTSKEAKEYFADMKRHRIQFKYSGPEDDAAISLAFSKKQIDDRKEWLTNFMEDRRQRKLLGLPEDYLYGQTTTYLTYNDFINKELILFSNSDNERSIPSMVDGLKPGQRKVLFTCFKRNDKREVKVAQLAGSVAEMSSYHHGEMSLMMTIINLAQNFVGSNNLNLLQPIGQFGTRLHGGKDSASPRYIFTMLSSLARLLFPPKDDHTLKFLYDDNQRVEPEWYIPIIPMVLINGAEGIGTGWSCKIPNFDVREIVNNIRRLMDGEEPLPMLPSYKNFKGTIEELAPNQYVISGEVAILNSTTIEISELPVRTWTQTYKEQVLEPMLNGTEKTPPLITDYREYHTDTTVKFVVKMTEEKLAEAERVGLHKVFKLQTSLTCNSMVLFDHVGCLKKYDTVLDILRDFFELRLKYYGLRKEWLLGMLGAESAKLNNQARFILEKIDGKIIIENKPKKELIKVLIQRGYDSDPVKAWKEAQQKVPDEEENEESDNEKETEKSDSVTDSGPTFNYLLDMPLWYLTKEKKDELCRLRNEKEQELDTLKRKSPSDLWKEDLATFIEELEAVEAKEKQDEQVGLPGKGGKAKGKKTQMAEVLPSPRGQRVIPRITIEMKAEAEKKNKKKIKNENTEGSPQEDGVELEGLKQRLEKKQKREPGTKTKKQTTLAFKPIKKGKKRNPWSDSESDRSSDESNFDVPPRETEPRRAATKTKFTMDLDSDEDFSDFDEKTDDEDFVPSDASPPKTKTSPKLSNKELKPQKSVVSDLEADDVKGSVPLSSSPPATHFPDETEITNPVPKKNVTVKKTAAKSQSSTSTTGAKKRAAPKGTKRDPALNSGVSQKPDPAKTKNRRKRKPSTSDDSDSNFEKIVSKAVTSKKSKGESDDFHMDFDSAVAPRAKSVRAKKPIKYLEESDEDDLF

The IC50 is the concentration needed to halve the response being measured. In the case of `O=C1/C(=C/c2ccc(Cl)cc2)N=C2C=CC=CN12`, the inhibition result in [1] was “Active”. Moreover, the CC50 at 48 h in data set [2] was 1500 nM. In data set [3], the IC50 at 48 h is 200 nM. For the same compound, in the data set with MCF7 [4], the result was Active. Also, the CC50 in [5] stood at 40 nM. Also, the IC50 in [6] amounted to 30 nM.

For the compound `COc1cc(/C=C2\N=C3C=CC=CN3C2=O)cc(OC)c1OC`, in [2], the CC50 at 48 h was determined as 1000 nM. The IC50 at 48 h in [3] turned out to be 200 nM. For the same compound, the result in the data set with MCF7 [4] was Active. For the same compound, the CC50 in data set [5] worked out at 55 nM. For the same compound, the IC50 in data set [6] was found to be 10 nM.

As for `O=C1/C(=C/c2ccc(Br)cc2)Oc2ccccc21`, the inhibition entry in [1] is “Active”. Also, the Activity result (in data set [2]; in data set [3]; in the data set on MCF7 [4]; with HEK-293T [9]) was “Dose-dependent effect” each time. In addition, the “growth inhibition (GI)” value in the data set with MCF7 [7] and in the data set on HEK-293T [10] was “Dose-dependent effect” in each case. Further, the IC50 at 48 h in [3] was 2400 nM. Besides, the figures for the IC50 in [8], in [6] and in [11] were 600 to 840 nM, 900 nM and 600 to 840 nM, respectively.

For `O=C1/C(=C/c2ccc(Cl)cc2)N=C2C=CC(Br)=CN12`, in data set [1], the inhibition entry is “Active”.

Turning to `COc1ccc(/C=C2\N=C3C=CC(Cl)=CN3C2=O)cc1`, the CC50 at 48 h in data set [2] amounted to 1500 nM. In addition, in data set [3], the IC50 at 48 h worked out at 1500 nM. The result with MCF7 [4] was Active. In addition, the CC50 in data set [5] is 40 nM. Moreover, the IC50 in data set [6] came out at 80 nM.

On to `O=C1/C(=C/c2ccc(Br)cc2)N=C2C=CC=CN12`, for which the inhibition entry (in data set [1]; with MCF7 [14]) was “Active” each time. For the same compound, in data set [2], the CC50 at 48 h worked out at 1500 nM. The Activity entry in data set [2] is “Dose-dependent effect”; in data set [3] it was “Dose-dependent effect”; in the data set with MCF7 [4] it was “Dose-dependent effect”; in [12], 33.2%; in the data set with HEK-293T [9] it was “Dose-dependent effect”; in [16], 19.9%. Also, the “growth inhibition (GI)” value with MCF7 [7] and with HEK-293T [10] was “Dose-dependent effect” throughout. Further, the IC50 at 48 h in data set [3] is 200 nM. Besides, the IC50 in data set [8] amounted to 76 nM; in data set [6] it was 45 nM; in data set [11] it was 70 nM; in data set [17] it was 60 nM. For the same compound, the CC50 in [5] was found to be 20 nM. The result in [13] was Active. Besides, the Kb in [15] is 2.5e+06 M⁻¹.

`CC1=CN2C(=O)/C(=C/c3ccc(Cl)cc3)N=C2C=C1`: the inhibition result in data set [1] is “Active”.

On to `O=C1/C(=C/c2ccc(Cl)cc2)N=C2C=CC(Cl)=CN12`, for which the inhibition entry in data set [1] is “Active”. For the same compound, the CC50 at 48 h in [2] is 1500 nM. The IC50 at 48 h in [3] stood at 1500 nM. Moreover, the result with MCF7 [4] was Active. In data set [5], the CC50 was 40 nM. In [6], the IC50 turned out to be 45 nM.

As for `COc1ccc(/C=C\c2cc(OC)c(OC)c(OC)c2)cc1O` [COMBRETASTATIN A4], the result in data set [18] and in data set [19] was Active. Further, the IC50 in data set [17] amounted to 2500 nM.

Turning to `COc1cc([C@@H]2c3cc4c(cc3[C@@H](O[C@@H]3O[C@@H]5CO[C@@H](C)O[C@H]5[C@H](O)[C@H]3O)[C@H]3COC(=O)[C@H]23)OCO4)cc(OC)c1O` [ETOPOSIDE], in [1], the inhibition entry was “Active”. Also, the IC50 at 48 h in data set [3] amounted to 50000 nM. For the same compound, the IC50 in data set [6] came out at 22000 nM.

With `O=C1/C(=C/c2ccc(Cl)cc2)N=C2C(Br)=CC(Br)=CN12`, the inhibition entry in [1] was “Active”.

On to `COc1ccc(OC)c(/C=C2\N=C3C=CC=CN3C2=O)c1`, for which, in data set [1], the inhibition result is “Active”. Moreover, in [2], the CC50 at 48 h worked out at 1500 nM. The half-inhibitory concentration (IC50) at 48 h in data set [3] was determined as 1500 nM. The result in the data set with MCF7 [4] was Active. Besides, the CC50 in data set [5] amounted to 60 nM. Also, in data set [6], the IC50 was found to be 150 nM.

Consider `COc1cccc(/C=C2\N=C3C=CC=CN3C2=O)c1`, for which the inhibition result in data set [1] was “Active”. Besides, in [2], the CC50 at 48 h was found to be 1500 nM. Further, the IC50 at 48 h in data set [3] was found to be 1500 nM. Moreover, the result with MCF7 [4] was Active. Also, the CC50 in [5] is 75 nM. In data set [6], the IC50 was determined as 80 nM.

`CN(C)c1ccc(/C=C2\N=C3C=CC=CN3C2=O)cc1`: the inhibition result in data set [1] is “Active”.

As to `COc1ccc(/C=C2\Oc3ccccc3C2=O)cc1` [4'-METHOXY-AURONE], the inhibition entry in data set [1] is “Active”. In addition, the Activity entry (in data set [2]; in data set [3]; in the data set on MCF7 [4]; in the data set with HEK-293T [9]) was “Dose-dependent effect” in each case. Also, the “growth inhibition (GI)” value in the data set with MCF7 [7] and with HEK-293T [10] was “Dose-dependent effect” throughout. In addition, in data set [3], the IC50 at 48 h was determined as 2500 nM. In addition, the IC50 in data set [8] is 600 to 840 nM; in data set [6], 700 nM; in data set [11] it was 600 to 840 nM.

For the compound `O=C1/C(=C/c2ccc(O)cc2)N=C2C=CC=CN12`, the CC50 at 48 h in data set [2] worked out at 1500 nM. Also, the half-inhibitory concentration (IC50) at 48 h in [3] turned out to be 1500 nM. Besides, the result in the data set with MCF7 [4] was Active. Moreover, in data set [5], the CC50 is 50 nM. Moreover, the IC50 in [6] worked out at 40 nM.

The record behind these values is ChEMBL document CHEMBL3864174, “Scaffold-Hopping of Aurones: 2-Arylideneimidazo[1,2-a]pyridinones as Topoisomerase IIα-Inhibiting Anticancer Agents” (ACS Med Chem Lett, 2016).
